KCNQ1 inh = human KCNQ1 channel inhibition; 310,000 compounds, 1.3% hits; B-score at 10 µM; P51787; AID 2642; CHO-K1 KCNQ1, FluxOR thallium flux fluorescence; active compounds read high;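 active = compounds whose thallium flux B-score, printed positive for inhibition, exceeds three library SD while starting fluorescence stays within three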;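 also: channel opened by potassium depolarization with thallium stimulus after 20 min compound exposure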
KCNK3 block = human KCNK3 channel inhibition, primary screen. 340,000 compounds, 0.84% hits. B-score at 10 µM. O14649. CHO-KCNK3 thallium flux, FluxOR fluorescence; active compounds read low;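 active = B-score under library mean minus 4 SD, starting fluorescence ratio at most library mean plus 5 SD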;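 also: more negative B-score means stronger inhibition of thallium flux through KCNK3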
Target sequence (O14649 whole entry, looked up): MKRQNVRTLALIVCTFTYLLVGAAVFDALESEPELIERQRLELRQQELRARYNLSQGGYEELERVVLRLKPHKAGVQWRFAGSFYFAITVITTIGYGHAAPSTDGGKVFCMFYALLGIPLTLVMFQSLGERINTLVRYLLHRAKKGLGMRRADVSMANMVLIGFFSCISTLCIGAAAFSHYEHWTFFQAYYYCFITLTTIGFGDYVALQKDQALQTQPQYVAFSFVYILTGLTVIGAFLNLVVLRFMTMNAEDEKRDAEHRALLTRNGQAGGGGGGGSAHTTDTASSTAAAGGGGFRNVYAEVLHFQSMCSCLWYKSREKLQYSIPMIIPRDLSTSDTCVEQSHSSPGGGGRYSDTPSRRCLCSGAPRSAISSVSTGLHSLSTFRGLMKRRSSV
KCNQ1 act = human KCNQ1 channel potentiation or activation | P51787 | CHO-K1 KCNQ1, thallium flux FluxOR fluorescence; active compounds read high | B-score at 10 µM | 310,000 compounds, 0.35% hits | AID 2648;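 active = fluorescence ratio B-score, a plate-corrected score, at least three library SD, with initial intensity B-score within 5 SD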
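Medium – assay buffer, equal DMSO in all wells · Material – CHO-K1 cell line with stable KCNQ1 potassium channel expression · Signal – kinetic FluxOR thallium fluorescence, 10-s 1-Hz baseline, 110-s post-stimulus read · Compound – single concentration per compound, DMSO matched to controls · Schedule – 37 °C overnight plating, 90-min dark dye load, 20-min compound pretreatment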
KCC2 mod = modulators of human KCC2 chloride dependent transport. AID 1456. Q9H2X9. 190,000 compounds, 2.2% hits. KCC2 cells, thallium flux FluoZin-2 fluorescence. B-score of Tl+ flux slope (higher = more flux/activation; lower = inhibition) at 10 µM;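 active = thallium flux slope and its plate-corrected score both differing from the plate sample mean at a set confidence after two filtering rounds, in either direction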;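 also: slope of fluorescence scaled to starting intensity during 10 to 20 s after thallium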
KCNK9 inh = human KCNK9 channel inhibition; HEK293 KCNK9, FluxOR thallium flux fluorescence; active compounds read low; B-score at 10 µM; 310,000 compounds, 1.2% hits; AID 488922;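 active = ratio B-score over 3 SD below the library mean, with starting fluorescence within 5 SD of its mean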;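 also: negative B-score means less thallium flux so channel inhibition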
hERG protect = hERG (human) protection from proarrhythmic block | CHO-hERG, FluxOR thallium flux, dofetilide IC70 present | activation (rescue from dofetilide block), less the hit threshold, % at 10 µM | 310,000 compounds, 0.51% hits | AID 1511;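 active = activation above the mean of controls blocked by dofetilide plus 5 SD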;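 also: thallium influx through hERG after potassium depolarization seen as dye fluorescence rise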
KCNK3 confirm = confirmation of human KCNK3 two-pore domain potassium channel inhibitors | shares compounds with KCNK3 block | CHO-KCNK3 thallium flux, FluxOR fluorescence; 0% buffer, 100% carvedilol maximal block | ratio percent of control, % at 10 µM | 2,400 compounds, 99% hits;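 active = ratio percent of control, averaged over triplicates, above buffer control mean plus 5 SD, cut at about 64% in these data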;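 also: ratio is the fluorescence rise from min to max over baseline after thallium stimulus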
KCNK3 noninduced = KCNK3 inhibitor counter-screen hit in non-induced cells; thallium flux ratio (lower = more inhibition) at 10 µM; AID 651747; shares compounds with KCNK3 block; non-induced KCNK3 parental cells, FluxOR thallium flux; active compounds read low; 2,400 compounds, 40% hits;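 active = thallium flux ratio, averaged over three wells, more than 5 SD below the buffer control mean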;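 also: host cells are CHO cells without KCNK3 induction; ratio is peak minus trough fluorescence over baseline then normalized to buffer controls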
Numbers without * were called inactive; i = inactive; . = no result given. An excerpt weighted towards active compounds, which were near 4.1% of everything screened.

SMILES	KCNQ1 inh	KCNK3 block	KCNQ1 act	KCC2 mod	KCNK9 inh	hERG protect	KCNK3 confirm	KCNK3 noninduced
CCCNC(=O)CSc1nc2ccccc2c(=O)n1CCC	i	-8.8*	i	-0.92	i	-5	86*	i
Cc1cc(C)c(S(=O)(=O)N2CCc3ccccc32)c(C)c1	6*	-13*	i	.	i	-11	115*	0.13*
Cc1ccc(NC(=O)CNc2cccc(S(=O)(=O)N3CCCCC3)c2)cc1F	i	i	i	.	-7.6*	-17	96*	i
Cc1cc(F)cc(C)c1Cn1cnc2c(cnn2C(C)(C)C)c1=O	.	i	.	.	.	.	.	.
CN(Cc1ccc(C(F)(F)F)cc1)C(=O)C1CC(=O)N(Cc2ccco2)C1 (stereo not drawn)	.	i	.	.	.	.	.	.
CCOc1ccc(CCNC(=O)COC(=O)CSc2ccc(C)cc2)cc1OCC	.	i	.	.	.	.	.	.
CCc1cc(C(=O)Nc2cc(S(=O)(=O)N(C)C)ccc2C)sc1C	i	-9.3*	i	-0.15	i	-10	90*	i
Cc1cc(O)c(-c2n[nH]c3c2C(c2cccc(O)c2)N(Cc2cccnc2)C3=O)cc1Cl (stereo not drawn)	i	i	i	-1.1	i	-5	.	.
CN(CCc1ccccn1)C(=O)c1cc(COc2ccc(F)cc2F)on1	i	i	i	.	i	-11	.	.
COc1ccc(NC(=O)CCCN2C(=O)C(c3ccccc3)Oc3cccnc32)cc1OC (stereo not drawn)	i	i	i	.	i	-5	.	.
COc1ccc(NC2=C(C(C)=O)C(c3ccc(OC)cc3)C(C(C)=O)C(C)(O)C2)cc1 (stereo not drawn)	i	-9.1*	i	-0.16	i	-6	68*	i
O=C(NC1CC1)c1cccc(NC(=O)c2cn3ccccc3n2)c1	.	-12*	.	.	.	.	60*	i
CCOC(=O)C1=C(C)Nc2nnnn2C1c1ccccc1Cl (stereo not drawn)	.	i	.	-0.17	.	.	.	.
CC(C)(C)OC(=O)NCCCCCc1nnc(SCC(=O)Nc2cccc(Cl)c2)o1	i	-9.2*	i	.	i	-17	117*	0.15*
CCCN(c1nc(C)cc(OC)n1)S(=O)(=O)c1ccccc1	i	-12*	i	-1.3	i	-8	101*	i
COc1ccc(C(C)=O)cc1COc1ccc(F)cc1	i	-9.2*	i	0.068	i	-15	115*	i
O=C(CCS(=O)(=O)Cc1ccccc1F)N1CCc2ccccc2C1	i	i	i	.	i	-3	.	.
O=C(N1CCCC1)C12CC3CCC(CC(C3)C1)C2	i	-12*	i	-0.63	i	-11	86*	i
CC1CCCCC1NC(=O)c1ccc2c(c1)[nH]c(=O)n2C1CCCC1 (stereo not drawn)	i	-9.5*	i	-0.24	i	-8	105*	i
O=C(Oc1ccc(Cl)c2cccnc12)c1ccco1	i	-8.9*	i	.	i	-7	65*	i
N#Cc1nc(-c2ccco2)oc1N1CCN(c2ccccc2)CC1	i	-11*	i	.	i	-5	119*	i
Cc1cccc(N2N=C(C(=O)Nc3ccc(Cl)c(S(=O)(=O)N4CCOCC4)c3)CCC2=O)c1	.	i	.	.	.	.	.	.
O=C(N/N=C/c1c[nH]c2ccccc12)c1ccn(Cc2ccc(Cl)cc2)n1	i	-11*	i	-0.93	i	-16	98*	0.15*
O=[N+]([O-])c1ccc(Nc2c3ccccc3nc3ccccc23)cc1	i	-12*	i	-0.33	i	-3	120*	0.15*
O=C(COc1ccccc1)Nc1nnc(-c2ccccc2)o1	i	i	i	1.1	i	0	.	.
SMILES	KCNQ1 inh	KCNK3 block	KCNQ1 act	KCC2 mod	KCNK9 inh	hERG protect	KCNK3 confirm	KCNK3 noninduced
Cc1ccc(CNC(=O)c2ccc(Cl)c(S(=O)(=O)N3CCCCC3)c2)cc1	.	i	.	.	.	.	.	.
CCc1nnc(NC(=O)CCC(=O)NCCc2ccccc2)s1	i	i	i	.	i	-4	.	.
COc1ccc(C2c3ccc(O)cc3Oc3ncn(Cc4ccccc4)c(=N)c32)cc1OC (stereo not drawn)	i	-8.9*	i	-0.36	i	-14	75*	i
c1ccc(-c2nc(-n3nc4ccccc4n3)nc3ccccc23)cc1	i	-14*	i	.	-7.9*	-14	88*	0.15*
O=C(Nc1cccc(/C=C/c2ccccn2)c1)c1cc(Cl)ccn1	i	-9.4*	i	.	i	-15	109*	i
C=C(C)COc1ccc(-c2ncncc2-c2ccc(Cl)cc2)c(O)c1	i	i	i	.	i	-4	.	.
CCCCc1nn(-c2cc(Cl)ccc2OC)c2c1C(=O)CC(C)(C)C2	i	-10*	i	-1.8	i	-4	92*	i
COc1ccc(N2CCN(C(=O)COC(=O)CCc3ccccc3OC)CC2)cc1	i	i	i	.	i	-10	.	.
O=C(NCc1ccncc1)C(=O)Nc1nc(C23CC4CC(CC(C4)C2)C3)cs1	i	i	i	0.24	i	-9	.	.
CC(C)c1nc(CNC(=O)C2CCC(=O)N(CCc3cccc(F)c3)C2)cs1 (stereo not drawn)	i	-11*	i	.	i	-4	77*	i
CCCN(C(=O)Cc1coc2cc(OC)ccc12)C1CCS(=O)(=O)C1 (stereo not drawn)	.	i	.	.	.	.	.	.
N#Cc1c(NC(=O)c2ccc(Cn3cc(Br)cn3)o2)sc2c1CCCCC2	i	i	i	-0.68	i	-8	.	.
Cc1cc(NC(=O)c2cc(C(C)C)on2)nn1Cc1ccc(Cl)cc1	i	-9.5*	i	-0.94	i	-11	105*	i
CC(=O)c1cccc(NC(=S)NC(=O)c2ccc(Br)cc2)c1	i	i	i	1.5	i	-7	.	.
Cc1cc2c(cc1S(=O)(=O)N1CC(C)CC(C)C1)OCC(=O)N2 (stereo not drawn)	i	i	i	.	i	-7	.	.
O=C(Nc1ccc(CN2CCOCC2)cc1)c1ccc(-c2ccc(Cl)cc2Cl)o1	i	-9.7*	i	0.46	i	-15	103*	i
COc1cc(CC(=O)N(C)CC(=O)Nc2ccc(Cl)c(C(F)(F)F)c2)cc(OC)c1OC	i	-9.2*	i	.	i	-8	113*	i
Cc1ccc(-n2ncc3c(=O)n(CC(=O)N4CCN(c5ccccc5)CC4)cnc32)cc1C	i	i	i	0.52	i	-16	.	.
COc1c(Cl)cc(Cl)cc1/C=C/C(=O)c1ccc(NC(=O)c2cccs2)cc1	i	-10*	i	-0.68	i	-13	107*	i

High-throughput results from PubChem BioAssay.
